56 compounds from ChEMBL document CHEMBL4011602, “Xanthine oxidase inhibitory activity of nicotino/isonicotinohydrazides: A systematic approach from in vitro, in silico to in vivo studies” (Bioorg Med Chem, 2017) can be followed below.

pIC50, pKi: −log10 of the molar value.

The pIC50 is the IC50 on a negative log10 scale, so that one unit is a factor of ten. What is called pKi is −log10 of the Ki, conventionally taken in molar units. By inhibition in vivo is commonly meant the percentage by which the read-out fell short of the control. Higher therefore signals a strong effect.

In assay [1] the target is T1, Xanthine dehydrogenase/oxidase (Bos taurus, UniProt P80457). Briefly: Inhibition of bovine xanthine oxidase using xanthine as substrate preincubated for 10 mins followed by substrate addition measured for 15 mins by spectrophotometric method. Particulars: for pIC50: read-out: IC50; call rule not given here.
T1 sequence (P80457 whole entry): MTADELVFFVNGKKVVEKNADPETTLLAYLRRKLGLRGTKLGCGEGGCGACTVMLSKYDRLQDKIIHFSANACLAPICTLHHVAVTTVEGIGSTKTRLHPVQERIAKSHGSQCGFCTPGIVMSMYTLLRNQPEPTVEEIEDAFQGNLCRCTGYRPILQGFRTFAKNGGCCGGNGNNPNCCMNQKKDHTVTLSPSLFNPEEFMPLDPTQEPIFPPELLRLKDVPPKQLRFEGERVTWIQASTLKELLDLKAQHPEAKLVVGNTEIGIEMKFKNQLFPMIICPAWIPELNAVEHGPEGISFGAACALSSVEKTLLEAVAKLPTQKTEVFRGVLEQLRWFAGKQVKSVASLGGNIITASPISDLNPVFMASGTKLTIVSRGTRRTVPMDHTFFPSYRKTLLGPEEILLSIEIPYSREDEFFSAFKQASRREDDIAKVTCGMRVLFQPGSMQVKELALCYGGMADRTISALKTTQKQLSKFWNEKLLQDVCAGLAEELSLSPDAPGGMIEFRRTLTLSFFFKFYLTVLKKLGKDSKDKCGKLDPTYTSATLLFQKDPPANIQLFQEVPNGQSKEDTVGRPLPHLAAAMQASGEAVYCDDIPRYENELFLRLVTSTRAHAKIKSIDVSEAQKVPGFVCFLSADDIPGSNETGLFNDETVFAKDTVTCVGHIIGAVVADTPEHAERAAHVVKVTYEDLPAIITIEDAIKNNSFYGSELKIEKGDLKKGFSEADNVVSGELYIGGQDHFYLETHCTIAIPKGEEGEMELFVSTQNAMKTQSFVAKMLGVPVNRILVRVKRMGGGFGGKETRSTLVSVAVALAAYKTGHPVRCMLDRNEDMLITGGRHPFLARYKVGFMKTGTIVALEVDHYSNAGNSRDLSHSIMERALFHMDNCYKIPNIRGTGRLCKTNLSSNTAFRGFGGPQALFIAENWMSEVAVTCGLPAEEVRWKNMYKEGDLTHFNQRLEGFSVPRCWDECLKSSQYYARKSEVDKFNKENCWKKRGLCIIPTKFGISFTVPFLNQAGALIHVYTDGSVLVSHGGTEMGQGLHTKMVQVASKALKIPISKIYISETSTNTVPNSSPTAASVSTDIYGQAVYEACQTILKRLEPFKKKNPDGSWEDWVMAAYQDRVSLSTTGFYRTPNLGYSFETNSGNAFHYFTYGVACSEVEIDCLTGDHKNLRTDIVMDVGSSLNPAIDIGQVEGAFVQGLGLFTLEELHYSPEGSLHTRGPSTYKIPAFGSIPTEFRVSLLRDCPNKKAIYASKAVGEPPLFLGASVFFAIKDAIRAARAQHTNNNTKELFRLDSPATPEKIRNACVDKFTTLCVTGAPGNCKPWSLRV
The target of assay [2] is Xanthine dehydrogenase/oxidase (Bos taurus) (UniProt P80457).
Sequence of Xanthine dehydrogenase/oxidase (Bos taurus) (P80457 whole entry, looked up): as the sequence (P80457 whole entry) above
Assay [3] concerns the target T1, Xanthine dehydrogenase/oxidase. As to the kind of experiment: Competitive inhibition of bovine xanthine oxidase using varying levels of xanthine as substrate preincubated for 10 mins followed by substrate addition measured for 15 mins by Lineweaver-Burk plot/Dixon plot analysis. In a few lines: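 Run like the inhibition assay: XO (0.003 units/well) in 50 mM phosphate buffer pH 7.4, inhibitor in 90% DMSO, preincubated 10 min at 30 °C. Varied inhibitor and xanthine concentrations (0.0375, 0.075, 0.15, 0.300 mM), absorbance change at 295 nm over 15 min.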

For assay [4], the system named is Rattus norvegicus. Briefly: In vivo inhibition of xanthine oxidase in Wistar rat assessed as retention time of 6-MP at 50 mg/kg, ip using 6-mercaptopurine as substrate after 6 hrs by UPLC method (reference value: 4.912 min). The class given is functional, organism-based.
Assay [5] relates to Rattus norvegicus. Briefly: In vivo inhibition of xanthine oxidase in Wistar rat assessed as peak area of 6-MP at 50 mg/kg, ip using 6-mercaptopurine as substrate after 6 hrs by UPLC method (reference value: 7.3 mAU). The class given is functional.
Assay [6] relates to Rattus norvegicus. Briefly: In vivo inhibition of xanthine oxidase in Wistar rat at 50 mg/kg, ip using 6-mercaptopurine as substrate after 6 hrs by UPLC method relative to control. It is filed as functional.

As to `O=C(N/N=C/c1cccc(O)c1)c1cccnc1`, the IC50 result in assay [1] is given as “Not Active”. For the compound `CSc1ccc(/C=N/NC(=O)c2ccncc2)cc1`, the IC50 result in assay [1] is listed as “Not Active”. On the same count and under the same terms, the result for `Cc1ccc(O)c(/C=N/NC(=O)c2cccnc2)c1` reads “Not Active”. With `O=C(N/N=C/c1cccc([N+](=O)[O-])c1)c1ccncc1`, the pIC50 in assay [1] is 3.76.

Turning to `CSc1ccc(/C=N/NC(=O)c2cccnc2)cc1`, the IC50 entry in assay [1] was “Not Active”.

As to `O=C(N/N=C/c1cccc(Cl)c1)c1cccnc1`, in assay [1], the pIC50 was 3.69.

With `O=C(N/N=C/c1ccc(O)c(O)c1O)c1cccnc1`, in assay [1], the IC50 entry is on record as “Not Active”. `O=C(N/N=C/c1ccc(Cl)cc1Cl)c1cccnc1`: the IC50 result in assay [1] is recorded as “Not Active”. Take `O=C(O)c1cccnc1` [NIACIN]: in assay [2], the pIC50 was 3.29. Consider `COc1cccc(O)c1/C=N/NC(=O)c1cccnc1`, for which, in assay [1], the IC50 entry is “Not Active”. On to `O=C(N/N=C/c1ccc(O)c(O)c1)c1cccnc1`, for which the pIC50 in assay [1] is 5.00. Further, the pKi in assay [3] was 5.14. In addition, in the assay with Rattus norvegicus [4], the Retention time is 4.9 min. For the same compound, the Activity in the assay with Rattus norvegicus [5] stood at 0.001 mAU. Take `CCOc1cccc(/C=N/NC(=O)c2cccnc2)c1O`: the pIC50 in assay [1] is 3.58. For the compound `CCOc1ccc(/C=N/NC(=O)c2ccncc2)cc1O`, the IC50 result in assay [1] is given as “Not Active”. The same measure, in the same setting: the result for `COc1ccc(/C=N/NC(=O)c2ccncc2)cc1OC` [VERAZIDE] reads “Not Active”; that for `CCOc1ccccc1/C=N/NC(=O)c1ccncc1`, “Not Active”.

For the compound `O=C(N/N=C/c1cccc(Cl)c1)c1ccncc1` [N'-(3-CHLOROBENZYLIDENE)ISONICOTINOHYDRAZIDE], the pIC50 in assay [1] was 3.69. Same read-out and setting: the result for `O=C(N/N=C/c1ccccc1)c1cccnc1` [NICOTINIC ACID BENZYLIDENE-HYDRAZIDE] reads 3.68; that for `O=C(N/N=C/c1ccc(O)cc1)c1cccnc1`, 3.74; that for `O=C(N/N=C/c1cc(O)cc(O)c1)c1cccnc1`, 3.79. With `O=C(N/N=C/c1ccccc1)c1ccncc1` [N'-BENZYLIDENE ISONICOTINOHYDRAZIDE], in assay [1], the IC50 result is recorded as “Not Active”. The same measure, in the same setting: the result for `O=C(N/N=C/c1ccc(O)cc1)c1ccncc1` reads “Not Active”. On the same count and under the same terms, the result for `O=C(N/N=C/c1ccc([N+](=O)[O-])cc1)c1ccncc1` [N'-(4-NITROBENZYLIDENE)ISONICOTINOHYDRAZIDE] reads “Not Active”; that for `O=C(N/N=C/c1cc([N+](=O)[O-])ccc1Cl)c1ccncc1`, “Not Active”.

On to `O=C(N/N=C/c1ccccc1Br)c1cccnc1`, for which, in assay [1], the pIC50 was 3.70. Turning to `CCOc1cccc(/C=N/NC(=O)c2ccncc2)c1O`, the pIC50 in assay [1] is 4.26. The pKi in assay [3] was 4.29.

`Oc1ncnc2[nH]ncc12` [ALLOPURINOL]: in the assay with Rattus norvegicus [4], the Retention time was 4.93 min. Also, the Activity in the assay on Rattus norvegicus [5] is 166.3 mAU. In addition, at 50 mg/kg the inhibition in vivo in the assay on Rattus norvegicus [6] was 100%. For the compound `O=C(N/N=C/c1ccc(Cl)cc1)c1cccnc1`, the pIC50 in assay [1] is 3.71. For the compound `O=C(N/N=C/c1ccccc1[N+](=O)[O-])c1ccncc1`, the IC50 entry in assay [1] was “Not Active”. On the same count and under the same terms, the result for `O=C(N/N=C/c1ccccc1F)c1ccncc1` reads “Not Active”. Regarding `O=C(N/N=C/c1ccccc1F)c1cccnc1`, the pIC50 in assay [1] is 3.76.

Consider `COc1cccc(/C=N/NC(=O)c2ccncc2)c1O`, for which the pIC50 in assay [1] is 4.68. Also, in assay [3], the pKi is 4.82. For the compound `O=C(N/N=C/c1cccc([N+](=O)[O-])c1)c1cccnc1`, in assay [1], the pIC50 was 3.74. With `COc1ccccc1/C=N/NC(=O)c1cccnc1`, the IC50 result in assay [1] is “Not Active”. The same measure, in the same setting: the result for `O=C(N/N=C/c1ccc([N+](=O)[O-])cc1)c1cccnc1` reads “Not Active”.

For the compound `COc1cccc(/C=N/NC(=O)c2cccnc2)c1O`, the negative-log IC50 (pIC50) in assay [1] is 3.76.

Turning to `O=C(N/N=C/c1ccccc1O)c1ccncc1` [SALINAZID], the IC50 entry in assay [1] is “Not Active”. The same measure, in the same setting: the result for `CCOc1ccccc1/C=N/NC(=O)c1cccnc1` reads “Not Active”; that for `O=C(N/N=C/c1ccc(O)cc1O)c1ccncc1`, “Not Active”. On the same count and under the same terms, the result for `COc1ccc(/C=N/NC(=O)c2cccnc2)cc1OC` reads “Not Active”; that for `CN(C)c1ccc(/C=N/NC(=O)c2ccncc2)cc1` [N'-(4-DIMETHYLAMINOBENZYLIDENE)ISONICOTINOHYDRAZIDE], “Not Active”; that for `CCOc1ccc(/C=N/NC(=O)c2ccncc2)cc1OCC`, “Not Active”. On the same count and under the same terms, the result for `O=C(N/N=C/c1cccc(O)c1)c1ccncc1` reads “Not Active”. Turning to `O=C(N/N=C/c1c(O)cc(O)cc1O)c1ccncc1`, the pIC50 in assay [1] was 6.02. The compound also had a negative-log Ki (pKi) in assay [3] of 6.09. Moreover, in the assay with Rattus norvegicus [4], the Retention time stood at 4.92 min. In addition, the Activity with Rattus norvegicus [5] amounted to 73.5 mAU. The same compound gave an inhibition in vivo at 50 mg/kg with Rattus norvegicus [6] of 44%.

In the case of `Cc1ccccc1/C=N/NC(=O)c1cccnc1`, the pIC50 in assay [1] is 3.74. The same measure, in the same setting: the result for `O=C(N/N=C/c1ccc(Cl)cc1)c1ccncc1` reads 3.75. As to `CCOc1ccc(/C=N/NC(=O)c2cccnc2)cc1`, the pIC50 in assay [1] is 3.62. Regarding `COc1ccc(/C=N/NC(=O)c2cccnc2)c(OC)c1OC`, the IC50 result in assay [1] was “Not Active”. Still for that read-out and setting: the result for `O=C(N/N=C/c1ccccc1Cl)c1ccncc1` reads “Not Active”; that for `CN(C)c1ccc(/C=N/NC(=O)c2cccnc2)cc1`, “Not Active”.

For the compound `O=C(N/N=C/c1ccc(O)c(O)c1)c1ccncc1`, in assay [1], the pIC50 is 4.91. The compound also gave a pKi in assay [3] of 4.81. The Retention time with Rattus norvegicus [4] is 4.95 min. Moreover, the Activity in the assay with Rattus norvegicus [5] turned out to be 47.4 mAU. The inhibition in vivo at 50 mg/kg in the assay with Rattus norvegicus [6] was 28%. Take `O=C(N/N=C/c1ccc(Cl)cc1Cl)c1ccncc1`: the IC50 result in assay [1] was “Not Active”. Consider `COc1ccc(O)c(/C=N/NC(=O)c2ccncc2)c1`, for which, in assay [1], the IC50 result is given as “Not Active”. Same read-out and setting: the result for `O=C(N/N=C/c1ccccc1[N+](=O)[O-])c1cccnc1` reads “Not Active”. Still for that read-out and setting: the result for `COc1ccc(/C=N/NC(=O)c2ccncc2)cc1O` reads “Not Active”; that for `COc1ccc(O)c(/C=N/NC(=O)c2cccnc2)c1`, “Not Active”. With `CCOc1ccc(/C=N/NC(=O)c2ccncc2)cc1`, the pIC50 in assay [1] is 3.48.
